Columns and labels:
[1] = molecular target: Serine/threonine-protein kinase PLK4 (Homo sapiens) (UniProt O00444); assay: Inhibition of PLK4 (unknown origin) assessed as remaining activity at 10 uM by ATP-competition binding assay relative to control
[2] = molecular target: Cyclin-dependent kinase 2 (Homo sapiens, UniProt P24941); assay: Inhibition of CDK2 K1 site in human HeLa cells lysate pre incubated for 15 mins followed by ADP acyl phosphate probe addition and measured after 10 mins by LC-MS/MS analysis; format: subcellular
Method in brief: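 KiNativ profiling in HeLa lysate (5 mg/mL total protein). Lysate incubated 15 min with inhibitor at 50, 10, 2, 0.8 or 0 μM. ATP or ADP acylphosphate probe then added (5 μM final) and reacted 10 min. Reaction stopped with urea and analysed by targeted MS, using up to four fragment ions per kinase peptide-probe conjugate. % inhibition taken against untreated lysate. Run in duplicate.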

[3] = molecular target: Serine/threonine-protein kinase 3/4 (Homo sapiens) (UniProt Q13043+Q13188); assay: Inhibition of MST1/2 in human HeLa cells lysate at 50 uM pre incubated for 15 mins followed by ATP acyl phosphate probe addition and measured after 10 mins by LC-MS/MS analysis relative to control; format: subcellular; conditions: time 25.0 min
Serine/threonine-protein kinase 3/4 (Homo sapiens), sequence (Q13043 whole entry, looked up): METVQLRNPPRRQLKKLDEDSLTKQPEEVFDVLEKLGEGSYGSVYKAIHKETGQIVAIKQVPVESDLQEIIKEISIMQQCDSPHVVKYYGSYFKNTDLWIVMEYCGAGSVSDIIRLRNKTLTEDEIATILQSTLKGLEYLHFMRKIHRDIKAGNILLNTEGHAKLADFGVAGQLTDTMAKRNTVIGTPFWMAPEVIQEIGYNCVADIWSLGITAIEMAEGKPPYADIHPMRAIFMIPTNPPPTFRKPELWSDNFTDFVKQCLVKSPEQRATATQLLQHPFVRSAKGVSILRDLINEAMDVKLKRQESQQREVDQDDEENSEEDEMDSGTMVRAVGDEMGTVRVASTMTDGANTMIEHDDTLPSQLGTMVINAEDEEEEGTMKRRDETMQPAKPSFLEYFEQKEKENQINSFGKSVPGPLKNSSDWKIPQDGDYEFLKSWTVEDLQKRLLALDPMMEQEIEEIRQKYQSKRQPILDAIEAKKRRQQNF
Serine/threonine-protein kinase 3/4 (Homo sapiens), sequence (Q13188 whole entry, looked up): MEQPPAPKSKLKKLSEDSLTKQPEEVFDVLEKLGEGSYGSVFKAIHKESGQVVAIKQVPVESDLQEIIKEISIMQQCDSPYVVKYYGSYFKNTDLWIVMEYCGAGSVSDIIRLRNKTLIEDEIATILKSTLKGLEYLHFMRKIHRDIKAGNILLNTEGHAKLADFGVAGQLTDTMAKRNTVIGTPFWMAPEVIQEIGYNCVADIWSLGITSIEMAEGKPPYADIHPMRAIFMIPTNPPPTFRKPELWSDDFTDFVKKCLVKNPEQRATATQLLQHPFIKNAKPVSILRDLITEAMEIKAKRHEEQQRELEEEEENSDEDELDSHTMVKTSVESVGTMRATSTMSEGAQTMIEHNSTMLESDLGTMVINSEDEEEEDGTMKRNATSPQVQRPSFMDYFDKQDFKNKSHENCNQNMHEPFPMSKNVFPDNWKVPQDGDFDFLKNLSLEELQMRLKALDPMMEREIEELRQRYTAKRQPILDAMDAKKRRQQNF

Ephrin type-A receptor 2 = Ephrin type-A receptor 2 (Homo sapiens, UniProt P29317); assay: Inhibition of EphA2 in human HeLa cells lysate at 10 uM pre incubated for 15 mins followed by ATP acyl phosphate probe addition and measured after 10 mins by LC-MS/MS analysis relative to control; format: subcellular; conditions: time 25.0 min
Ephrin type-A receptor 2, sequence (P29317 whole entry): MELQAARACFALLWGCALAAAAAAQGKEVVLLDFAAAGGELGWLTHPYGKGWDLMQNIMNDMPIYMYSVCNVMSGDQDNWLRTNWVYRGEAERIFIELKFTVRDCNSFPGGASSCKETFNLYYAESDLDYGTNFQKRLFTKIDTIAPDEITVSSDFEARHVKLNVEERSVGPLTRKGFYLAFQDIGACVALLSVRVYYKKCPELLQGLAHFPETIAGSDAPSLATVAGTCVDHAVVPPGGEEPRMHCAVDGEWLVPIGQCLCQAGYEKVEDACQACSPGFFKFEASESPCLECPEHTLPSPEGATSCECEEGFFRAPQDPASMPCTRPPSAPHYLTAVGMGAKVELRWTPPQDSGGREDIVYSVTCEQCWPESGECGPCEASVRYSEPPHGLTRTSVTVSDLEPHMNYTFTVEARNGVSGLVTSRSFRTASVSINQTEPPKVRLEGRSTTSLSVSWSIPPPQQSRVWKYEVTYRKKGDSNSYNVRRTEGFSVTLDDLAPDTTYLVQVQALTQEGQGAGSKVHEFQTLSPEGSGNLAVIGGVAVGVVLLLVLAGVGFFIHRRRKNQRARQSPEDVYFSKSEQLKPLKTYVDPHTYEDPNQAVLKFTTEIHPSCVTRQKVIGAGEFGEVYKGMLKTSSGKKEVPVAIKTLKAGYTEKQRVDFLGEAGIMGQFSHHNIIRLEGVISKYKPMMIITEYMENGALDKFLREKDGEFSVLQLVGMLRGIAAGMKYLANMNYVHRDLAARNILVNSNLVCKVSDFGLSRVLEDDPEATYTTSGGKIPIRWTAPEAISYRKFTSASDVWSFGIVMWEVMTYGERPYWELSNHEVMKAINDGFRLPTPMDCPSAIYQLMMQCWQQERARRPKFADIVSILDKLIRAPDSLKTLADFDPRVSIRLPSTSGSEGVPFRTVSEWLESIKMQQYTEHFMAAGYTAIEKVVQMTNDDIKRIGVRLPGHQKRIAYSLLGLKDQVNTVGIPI

[4] = molecular target: Serine/threonine-protein kinase Nek7 (Homo sapiens, UniProt Q8TDX7); assay: Inhibition of NEK7 in human HeLa cells lysate at 50 uM pre incubated for 15 mins followed by ADP acyl phosphate probe addition and measured after 10 mins by LC-MS/MS analysis relative to control; format: subcellular; conditions: time 25.0 min
[5] = molecular target: Mitogen-activated protein kinase 4 (Homo sapiens, UniProt P31152); assay: Inhibition of ERK4 in human HeLa cells lysate pre incubated for 15 mins followed by ATP acyl phosphate probe addition and measured after 10 mins by LC-MS/MS analysis; format: subcellular
[6] = Inhibition of KHS1/2 in human HeLa cells lysate pre incubated for 15 mins followed by ATP acyl phosphate probe addition and measured after 10 mins by LC-MS/MS analysis; format: subcellular
[7] = molecular target: Dual specificity mitogen-activated protein kinase kinase 5 (Homo sapiens, UniProt Q13163); assay: Inhibition of MAP2K5 in human HeLa cells lysate pre incubated for 15 mins followed by ADP acyl phosphate probe addition and measured after 10 mins by LC-MS/MS analysis; format: subcellular
Dual specificity mitogen-activated protein kinase kinase 5, sequence (Q13163 whole entry): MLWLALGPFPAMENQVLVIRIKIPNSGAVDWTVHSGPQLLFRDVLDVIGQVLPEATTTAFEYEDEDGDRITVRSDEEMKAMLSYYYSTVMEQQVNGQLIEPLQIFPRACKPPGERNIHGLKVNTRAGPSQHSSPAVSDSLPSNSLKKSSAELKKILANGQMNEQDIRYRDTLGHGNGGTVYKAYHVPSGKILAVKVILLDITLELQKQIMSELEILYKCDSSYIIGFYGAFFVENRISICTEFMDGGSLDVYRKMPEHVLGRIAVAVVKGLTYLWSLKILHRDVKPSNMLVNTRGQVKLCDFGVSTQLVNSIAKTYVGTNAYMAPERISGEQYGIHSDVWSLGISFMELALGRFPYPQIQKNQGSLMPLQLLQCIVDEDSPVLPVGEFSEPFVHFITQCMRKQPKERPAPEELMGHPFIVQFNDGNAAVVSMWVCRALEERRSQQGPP

[8] = Inhibition of NEK6/7 in human HeLa cells lysate at 50 uM pre incubated for 15 mins followed by ATP acyl phosphate probe addition and measured after 10 mins by LC-MS/MS analysis relative to control; conditions: 25 min, condition cancer
[9] = molecular target: Microtubule-associated serine/threonine-protein kinase 3 (Homo sapiens, UniProt O60307); assay: Inhibition of MAST3 in human HeLa cells lysate pre incubated for 15 mins followed by ATP acyl phosphate probe addition and measured after 10 mins by LC-MS/MS analysis; format: subcellular
[10] = molecular target: Serine/threonine-protein kinase/endoribonuclease IRE1 (Homo sapiens, UniProt O75460); assay: Inhibition of IRE1 in human HeLa cells lysate at 50 uM pre incubated for 15 mins followed by ADP acyl phosphate probe addition and measured after 10 mins by LC-MS/MS analysis relative to control; format: subcellular; conditions: time 25.0 min
Serine/threonine-protein kinase/endoribonuclease IRE1, sequence (O75460 19-977 limits assumed): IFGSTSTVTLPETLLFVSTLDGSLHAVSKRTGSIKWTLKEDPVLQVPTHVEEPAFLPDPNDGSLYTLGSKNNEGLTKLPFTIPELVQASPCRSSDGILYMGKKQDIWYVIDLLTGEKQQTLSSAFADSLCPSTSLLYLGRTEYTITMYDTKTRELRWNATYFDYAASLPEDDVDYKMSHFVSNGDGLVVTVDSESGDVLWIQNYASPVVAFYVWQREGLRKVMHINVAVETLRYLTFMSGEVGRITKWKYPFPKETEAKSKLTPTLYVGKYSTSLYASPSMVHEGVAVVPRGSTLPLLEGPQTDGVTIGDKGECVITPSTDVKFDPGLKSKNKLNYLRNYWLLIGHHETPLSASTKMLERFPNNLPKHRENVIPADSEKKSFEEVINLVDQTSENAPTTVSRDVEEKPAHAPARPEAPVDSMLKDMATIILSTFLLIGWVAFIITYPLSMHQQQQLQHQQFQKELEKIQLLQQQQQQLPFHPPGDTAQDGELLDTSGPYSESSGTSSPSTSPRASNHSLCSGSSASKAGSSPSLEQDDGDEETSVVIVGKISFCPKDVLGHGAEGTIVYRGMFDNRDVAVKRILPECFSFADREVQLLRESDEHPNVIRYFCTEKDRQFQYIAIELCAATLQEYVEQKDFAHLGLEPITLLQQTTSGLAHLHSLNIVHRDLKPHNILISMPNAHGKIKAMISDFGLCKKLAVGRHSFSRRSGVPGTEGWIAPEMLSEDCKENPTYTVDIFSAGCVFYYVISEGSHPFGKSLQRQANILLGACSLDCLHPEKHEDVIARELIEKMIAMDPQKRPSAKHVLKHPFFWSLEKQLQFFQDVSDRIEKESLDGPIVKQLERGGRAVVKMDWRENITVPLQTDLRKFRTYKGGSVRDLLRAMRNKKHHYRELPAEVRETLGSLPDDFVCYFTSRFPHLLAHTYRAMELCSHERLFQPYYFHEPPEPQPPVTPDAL

[11] = molecular target: Serine/threonine-protein kinase 4 (Homo sapiens, UniProt Q13043); assay: Inhibition of MST1 in human HeLa cells lysate pre incubated for 15 mins followed by ADP acyl phosphate probe addition and measured after 10 mins by LC-MS/MS analysis; format: subcellular
Serine/threonine-protein kinase 4, sequence (Q13043 whole entry): as the sequence (Q13043 whole entry, looked up) above

[12] = molecular target: T1, Calcium/calmodulin-dependent protein kinase type II subunit delta (Homo sapiens, UniProt Q13557); assay: Inhibition of CamK2d in human HeLa cells lysate at 2 uM pre incubated for 15 mins followed by ADP acyl phosphate probe addition and measured after 10 mins by LC-MS/MS analysis relative to control; format: subcellular; conditions: time 25.0 min
T1 sequence (Q13557 whole entry): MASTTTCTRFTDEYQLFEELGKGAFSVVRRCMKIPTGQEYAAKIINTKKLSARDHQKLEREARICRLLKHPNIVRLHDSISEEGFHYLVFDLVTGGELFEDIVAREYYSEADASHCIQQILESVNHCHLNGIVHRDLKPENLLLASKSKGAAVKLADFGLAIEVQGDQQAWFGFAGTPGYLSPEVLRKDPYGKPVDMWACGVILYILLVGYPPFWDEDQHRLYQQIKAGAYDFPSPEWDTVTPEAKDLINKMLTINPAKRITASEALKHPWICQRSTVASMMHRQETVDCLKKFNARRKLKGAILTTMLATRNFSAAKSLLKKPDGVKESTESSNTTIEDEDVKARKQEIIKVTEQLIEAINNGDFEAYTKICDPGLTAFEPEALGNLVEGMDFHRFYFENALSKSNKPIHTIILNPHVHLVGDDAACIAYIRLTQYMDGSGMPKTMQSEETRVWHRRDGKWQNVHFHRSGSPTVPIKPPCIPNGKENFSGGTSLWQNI

[13] = molecular target: p38 delta/gamma (Homo sapiens) (UniProt O15264+P53778); assay: Inhibition of p38d/p38g in human HeLa cells lysate at 50 uM pre incubated for 15 mins followed by ATP acyl phosphate probe addition and measured after 10 mins by LC-MS/MS analysis relative to control; format: subcellular; conditions: time 25.0 min
[14] = molecular target: T1, Calcium/calmodulin-dependent protein kinase type II subunit delta; assay: Inhibition of CAMK2d in human HeLa cells lysate pre incubated for 15 mins followed by ATP acyl phosphate probe addition and measured after 10 mins by LC-MS/MS analysis; format: subcellular
Method in brief: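 KiNativ-type profiling in HeLa lysate (5 mg/mL total protein). Lysate preincubated 15 min with inhibitor at 50, 10, 2, 0.8 or 0 μM, then ATP or ADP acylphosphate probe added (5 μM final) for 10 min. Reaction stopped with urea and analysed by targeted MS, using up to four fragment ions per kinase peptide-probe conjugate. % inhibition calculated against untreated lysate. Duplicate reactions.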

[15] = molecular target: T2, Interleukin-1 receptor-associated kinase 4 (Homo sapiens) (UniProt Q9NWZ3); assay: Inhibition of IRAK4 in human HeLa cells lysate at 50 uM pre incubated for 15 mins followed by ADP acyl phosphate probe addition and measured after 10 mins by LC-MS/MS analysis relative to control; format: subcellular; conditions: time 25.0 min
T2 sequence (whole entry): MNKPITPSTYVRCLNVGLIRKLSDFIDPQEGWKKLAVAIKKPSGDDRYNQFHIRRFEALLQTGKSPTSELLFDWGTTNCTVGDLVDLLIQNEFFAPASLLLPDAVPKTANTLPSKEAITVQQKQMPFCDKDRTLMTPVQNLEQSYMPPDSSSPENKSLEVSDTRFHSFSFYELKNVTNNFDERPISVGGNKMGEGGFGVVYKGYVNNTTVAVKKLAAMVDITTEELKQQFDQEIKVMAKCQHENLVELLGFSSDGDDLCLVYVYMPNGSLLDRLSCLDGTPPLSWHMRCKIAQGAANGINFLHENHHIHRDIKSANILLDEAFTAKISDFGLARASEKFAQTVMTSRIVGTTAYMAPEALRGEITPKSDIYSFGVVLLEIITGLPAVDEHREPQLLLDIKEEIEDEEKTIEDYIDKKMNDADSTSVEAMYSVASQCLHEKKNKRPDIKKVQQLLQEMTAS

[16] = molecular target: T3, EKC/KEOPS complex subunit TP53RK (Homo sapiens) (UniProt Q96S44); assay: Inhibition of PRPK in human HeLa cells lysate at 50 uM pre incubated for 15 mins followed by ADP acyl phosphate probe addition and measured after 10 mins by LC-MS/MS analysis relative to control; format: subcellular; conditions: time 25.0 min
T3 sequence (whole entry): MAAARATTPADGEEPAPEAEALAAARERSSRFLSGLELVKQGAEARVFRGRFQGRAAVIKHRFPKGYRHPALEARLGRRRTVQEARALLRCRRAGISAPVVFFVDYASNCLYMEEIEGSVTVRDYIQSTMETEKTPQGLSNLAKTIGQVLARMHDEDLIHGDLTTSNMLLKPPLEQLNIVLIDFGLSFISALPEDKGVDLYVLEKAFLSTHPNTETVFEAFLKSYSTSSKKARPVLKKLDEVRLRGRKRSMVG

[17] = molecular target: Serine/threonine-protein kinase LATS2 (Homo sapiens, UniProt Q9NRM7); assay: Inhibition of LATS2 in human HeLa cells lysate pre incubated for 15 mins followed by ADP acyl phosphate probe addition and measured after 10 mins by LC-MS/MS analysis; format: subcellular

Serine/threonine-protein kinase PLK4 (Homo sapiens), sequence (O00444 whole entry): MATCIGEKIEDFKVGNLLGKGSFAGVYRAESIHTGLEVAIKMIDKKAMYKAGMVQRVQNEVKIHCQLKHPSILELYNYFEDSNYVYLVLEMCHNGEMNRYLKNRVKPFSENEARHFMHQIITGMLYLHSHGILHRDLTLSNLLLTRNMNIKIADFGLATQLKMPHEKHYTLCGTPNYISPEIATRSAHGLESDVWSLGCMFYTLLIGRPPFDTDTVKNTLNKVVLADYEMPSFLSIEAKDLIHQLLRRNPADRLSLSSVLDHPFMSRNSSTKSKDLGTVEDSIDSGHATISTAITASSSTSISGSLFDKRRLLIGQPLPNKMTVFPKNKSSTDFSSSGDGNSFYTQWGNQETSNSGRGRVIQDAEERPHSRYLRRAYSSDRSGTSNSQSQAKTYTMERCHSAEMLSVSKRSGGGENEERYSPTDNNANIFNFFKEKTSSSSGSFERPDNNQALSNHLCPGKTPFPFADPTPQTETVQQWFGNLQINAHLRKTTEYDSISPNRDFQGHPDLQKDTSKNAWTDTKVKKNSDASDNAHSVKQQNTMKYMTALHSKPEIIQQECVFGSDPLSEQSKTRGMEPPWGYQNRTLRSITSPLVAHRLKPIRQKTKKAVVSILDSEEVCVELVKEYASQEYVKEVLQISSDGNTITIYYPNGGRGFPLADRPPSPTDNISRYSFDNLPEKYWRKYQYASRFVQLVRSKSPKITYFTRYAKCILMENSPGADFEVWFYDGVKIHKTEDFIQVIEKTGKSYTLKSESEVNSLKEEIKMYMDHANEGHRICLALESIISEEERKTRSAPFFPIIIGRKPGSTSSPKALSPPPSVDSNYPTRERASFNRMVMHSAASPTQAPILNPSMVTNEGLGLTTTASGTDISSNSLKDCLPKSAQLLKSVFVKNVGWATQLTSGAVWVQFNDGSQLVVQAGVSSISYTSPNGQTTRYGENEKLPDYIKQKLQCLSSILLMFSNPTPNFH

SMILES: CCOc1cc(N2CCC(O)CC2)ccc1Nc1ncc2c(n1)N(C)c1ccccc1C(=O)N2C
- Activity [1]: 2.8%
- IC50 [2]: > 50 µM
- inhibition [3]: 11.3%
- inhibition (Ephrin type-A receptor 2): -3.9%
- inhibition [4]: -2.3%
- IC50 [5]: > 50 µM
- IC50 [6]: > 50 µM
- IC50 [7]: > 50 µM
- inhibition at 50 µM [8]: -11.1%
- IC50 [9]: > 50 µM
- inhibition [10]: 6.2%
- IC50 [11]: > 50 µM
- inhibition [12]: -6.5%
- inhibition [13]: 37.2%
- IC50 [14]: > 50 µM
- inhibition [15]: -0.4%
- inhibition [16]: 15.7%
- IC50 [17]: > 50 µM

— ChEMBL document CHEMBL5661979, “Pharmacological inhibition of BMK1 suppresses tumor growth through promyelocytic leukemia protein” (Cancer Cell, 2010)
